Data published in ChEMBL document CHEMBL1136904, “Histone deacetylase inhibitors with a primary amide zinc binding group display antitumor activity in xenograft model” (Bioorg Med Chem Lett, 2009).
The source made the active and inactive calls.

How the values were obtained:
[1] = test system: HeLa; experiment: Antiproliferative activity against human HeLa cells after 72 hrs by celltiter-blue cell viability assay; type: functional, cell-based
Method in brief: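 72 h proliferation assay in HeLa cervical cancer cells, giving IC50; means of two or more experiments.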

[2] = molecular target: Histone deacetylase 1 (Homo sapiens, UniProt Q13547); experiment: Inhibition of C-terminal FLAG tagged HDAC1
Sequence of Histone deacetylase 1 (Q13547 whole entry): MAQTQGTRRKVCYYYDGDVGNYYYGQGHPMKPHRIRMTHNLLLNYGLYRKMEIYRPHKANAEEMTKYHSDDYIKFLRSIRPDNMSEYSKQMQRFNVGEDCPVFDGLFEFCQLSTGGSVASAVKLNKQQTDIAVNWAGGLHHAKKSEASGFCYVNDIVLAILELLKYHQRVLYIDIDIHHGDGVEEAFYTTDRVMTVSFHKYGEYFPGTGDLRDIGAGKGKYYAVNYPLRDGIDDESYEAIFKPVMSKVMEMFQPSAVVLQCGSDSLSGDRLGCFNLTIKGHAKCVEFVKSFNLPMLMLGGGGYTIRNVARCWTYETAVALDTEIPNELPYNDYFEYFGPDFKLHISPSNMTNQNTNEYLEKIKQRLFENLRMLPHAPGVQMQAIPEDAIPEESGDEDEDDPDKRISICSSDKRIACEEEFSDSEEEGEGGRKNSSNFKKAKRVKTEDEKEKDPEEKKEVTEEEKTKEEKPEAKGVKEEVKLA

[3] = test system: Mus musculus; experiment: Toxicity against human HCT116 cells xenografted nude mouse assessed as body weight loss at 150 mg/kg, ip administered once daily for 18 days; type: organism-based, HCT-116; parameters: dose 150 mg/kg, route intraperitoneal; conditions: in vivo, 432 h
[4] = test system: Mus musculus; experiment: Increase in histone acetylation in human HCT116 cells xenografted nude mouse at 100 mg/kg, ip measured for 24 hrs; type: functional, organism-based; parameters: dose 100 mg/kg; conditions: HCT-116
Method in brief: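 Target engagement in nude mice bearing HCT116 xenografts, 4 per group. Single ip dose of 100 mpk, with vehicle controls. Histone acetylation measured in tumor biopsies at time points after administration and reported as mean ± SEM.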

[5] = molecular target: Histone deacetylase 2 (Homo sapiens, UniProt Q92769); experiment: Inhibition of C-terminal FLAG tagged HDAC2
Sequence of Histone deacetylase 2 (Q92769 whole entry): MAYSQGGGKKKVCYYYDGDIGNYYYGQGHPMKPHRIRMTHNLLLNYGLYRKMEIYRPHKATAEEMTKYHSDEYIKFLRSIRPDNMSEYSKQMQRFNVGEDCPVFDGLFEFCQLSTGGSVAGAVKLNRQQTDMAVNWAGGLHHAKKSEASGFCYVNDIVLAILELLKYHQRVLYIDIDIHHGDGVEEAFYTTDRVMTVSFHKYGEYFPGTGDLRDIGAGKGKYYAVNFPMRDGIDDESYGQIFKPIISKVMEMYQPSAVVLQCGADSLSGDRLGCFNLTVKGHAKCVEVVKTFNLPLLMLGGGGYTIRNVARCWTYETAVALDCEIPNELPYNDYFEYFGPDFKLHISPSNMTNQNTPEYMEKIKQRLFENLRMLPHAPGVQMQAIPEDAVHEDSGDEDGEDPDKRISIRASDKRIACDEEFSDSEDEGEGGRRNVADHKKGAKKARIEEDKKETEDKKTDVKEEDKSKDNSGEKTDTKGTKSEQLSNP

[6] = molecular target: T1, Protein deacetylase HDAC6 (Homo sapiens, UniProt Q9UBN7); experiment: Inhibition of C-terminal FLAG tagged HDAC6
T1 sequence (Q9UBN7 whole entry): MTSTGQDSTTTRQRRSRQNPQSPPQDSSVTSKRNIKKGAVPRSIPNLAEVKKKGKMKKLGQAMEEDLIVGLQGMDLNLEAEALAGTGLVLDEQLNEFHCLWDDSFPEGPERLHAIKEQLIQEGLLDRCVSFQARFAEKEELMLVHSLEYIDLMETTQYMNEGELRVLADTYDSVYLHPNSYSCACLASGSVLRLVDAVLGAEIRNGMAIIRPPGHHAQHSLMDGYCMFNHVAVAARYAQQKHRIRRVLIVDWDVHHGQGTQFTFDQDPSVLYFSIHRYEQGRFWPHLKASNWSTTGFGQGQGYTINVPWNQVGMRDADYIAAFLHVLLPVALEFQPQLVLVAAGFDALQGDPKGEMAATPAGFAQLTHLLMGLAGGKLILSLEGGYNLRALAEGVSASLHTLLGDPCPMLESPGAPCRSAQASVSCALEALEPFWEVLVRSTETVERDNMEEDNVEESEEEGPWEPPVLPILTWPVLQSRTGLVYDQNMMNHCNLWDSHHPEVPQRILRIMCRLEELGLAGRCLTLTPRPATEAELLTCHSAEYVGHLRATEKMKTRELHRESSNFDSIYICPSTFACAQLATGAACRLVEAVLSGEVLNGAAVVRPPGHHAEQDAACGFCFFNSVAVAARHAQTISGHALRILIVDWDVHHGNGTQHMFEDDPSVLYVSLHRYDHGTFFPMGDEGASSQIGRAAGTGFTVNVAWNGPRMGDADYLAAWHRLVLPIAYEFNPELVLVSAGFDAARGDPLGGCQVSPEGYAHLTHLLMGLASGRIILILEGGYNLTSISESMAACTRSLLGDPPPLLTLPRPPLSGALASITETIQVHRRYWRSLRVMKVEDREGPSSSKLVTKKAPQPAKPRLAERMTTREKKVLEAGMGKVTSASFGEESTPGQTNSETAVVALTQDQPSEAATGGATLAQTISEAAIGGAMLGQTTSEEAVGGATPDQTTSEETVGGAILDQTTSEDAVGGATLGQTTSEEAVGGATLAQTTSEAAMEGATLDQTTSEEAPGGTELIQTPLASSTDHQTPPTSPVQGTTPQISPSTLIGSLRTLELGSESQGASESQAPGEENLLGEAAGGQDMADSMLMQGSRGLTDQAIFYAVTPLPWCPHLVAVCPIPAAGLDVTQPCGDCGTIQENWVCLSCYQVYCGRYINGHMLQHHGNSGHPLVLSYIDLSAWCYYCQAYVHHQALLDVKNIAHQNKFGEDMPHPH

[7] = test system: Mus musculus; experiment: Toxicity in mouse assessed as body weight loss at 100 mg/kg, ip administered daily for 2 weeks; type: organism-based; parameters: dose 100 mg/kg, route intraperitoneal; conditions: in vivo, 336 h
Method in brief: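 Preliminary MTD study in mice. Intraperitoneal dosing once daily for 2 weeks, tracking mortality and body weight loss. Tolerated dose defined as no mortality and body weight loss below 5%.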

[8] = test system: HCT-116; experiment: Antiproliferative activity against human HCT116 cells after 72 hrs by celltiter-blue cell viability assay; type: functional, cell-based; conditions: HCT-116, 72 h
[9] = Toxicity in ip dosed mouse assessed as maximum tolerated dose administered daily for 2 weeks; type: organism-based; conditions: in vivo
Method in brief: (§1)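 Preliminary tolerability study in mice, with intraperitoneal dosing once daily for 2 weeks. The maximum tolerated dose was defined as the dose giving no mortality and body weight loss below 5%.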

[10] = test system: A549; experiment: Antiproliferative activity against human A549 cells after 72 hrs by celltiter-blue cell viability assay; type: functional, cell-based; conditions: A549, 72 h
[11] = molecular target: Histone deacetylase 4 (Homo sapiens, UniProt P56524); experiment: Inhibition of His-tagged HDAC4 catalytic domain expressed in Escherichia coli
Sequence of Histone deacetylase 4 (P56524 whole entry, the tested form may be a part): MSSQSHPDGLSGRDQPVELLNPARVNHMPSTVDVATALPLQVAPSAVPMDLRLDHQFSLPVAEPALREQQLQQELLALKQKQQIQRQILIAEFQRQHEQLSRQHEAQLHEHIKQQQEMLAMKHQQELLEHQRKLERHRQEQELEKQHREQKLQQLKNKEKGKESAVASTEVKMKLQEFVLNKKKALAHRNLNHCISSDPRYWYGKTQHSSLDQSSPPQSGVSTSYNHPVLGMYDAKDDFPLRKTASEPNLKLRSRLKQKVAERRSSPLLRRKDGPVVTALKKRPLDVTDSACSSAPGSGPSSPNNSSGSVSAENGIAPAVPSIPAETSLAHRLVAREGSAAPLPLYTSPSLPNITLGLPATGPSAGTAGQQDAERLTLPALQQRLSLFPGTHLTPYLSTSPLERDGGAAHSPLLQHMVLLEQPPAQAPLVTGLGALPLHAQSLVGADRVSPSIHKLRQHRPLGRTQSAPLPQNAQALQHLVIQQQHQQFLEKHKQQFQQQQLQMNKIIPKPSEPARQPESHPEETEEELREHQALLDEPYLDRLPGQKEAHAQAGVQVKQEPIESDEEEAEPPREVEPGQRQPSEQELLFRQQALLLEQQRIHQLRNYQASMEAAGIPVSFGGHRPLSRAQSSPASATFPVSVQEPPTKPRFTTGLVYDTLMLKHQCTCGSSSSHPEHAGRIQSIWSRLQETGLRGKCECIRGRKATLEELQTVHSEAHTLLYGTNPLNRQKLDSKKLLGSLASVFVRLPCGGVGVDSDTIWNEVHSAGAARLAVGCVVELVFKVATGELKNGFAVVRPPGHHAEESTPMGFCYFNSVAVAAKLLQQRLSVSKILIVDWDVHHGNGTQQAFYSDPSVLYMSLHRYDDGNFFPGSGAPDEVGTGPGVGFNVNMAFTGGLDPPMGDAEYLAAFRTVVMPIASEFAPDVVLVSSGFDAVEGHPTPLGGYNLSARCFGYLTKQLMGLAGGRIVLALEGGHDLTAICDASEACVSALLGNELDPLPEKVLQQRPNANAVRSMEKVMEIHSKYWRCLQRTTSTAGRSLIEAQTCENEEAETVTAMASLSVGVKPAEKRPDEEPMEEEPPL

[12] = molecular target: T2, Histone deacetylase 8 (Homo sapiens, UniProt Q9BY41); experiment: Inhibition of His-tagged HDAC8 catalytic domain expressed in Escherichia coli
T2 sequence (Q9BY41 whole entry): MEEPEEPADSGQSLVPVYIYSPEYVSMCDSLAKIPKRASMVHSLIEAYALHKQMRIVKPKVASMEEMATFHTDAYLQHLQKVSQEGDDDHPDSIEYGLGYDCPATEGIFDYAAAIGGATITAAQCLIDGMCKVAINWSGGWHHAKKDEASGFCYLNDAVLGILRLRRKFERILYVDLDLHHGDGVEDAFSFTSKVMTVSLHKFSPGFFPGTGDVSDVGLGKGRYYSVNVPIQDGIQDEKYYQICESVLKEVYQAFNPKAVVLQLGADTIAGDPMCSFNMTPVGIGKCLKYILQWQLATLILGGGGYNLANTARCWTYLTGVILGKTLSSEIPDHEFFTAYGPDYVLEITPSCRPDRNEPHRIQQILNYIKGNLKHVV

[13] = test system: Mus musculus; experiment: Toxicity against human HCT116 cells xenografted nude mouse assessed as body weight loss at 100 mg/kg, ip administered once daily for 18 days; type: organism-based, HCT-116; parameters: dose 100 mg/kg, route intraperitoneal; conditions: in vivo, 432 h
[14] = test system: HCT-116; experiment: Antitumor activity against human HCT116 cells xenografted nude mouse assessed as tumor growth inhibition at 100 mg/kg, ip administered once daily for 18 days relative to control; type: functional; conditions: HCT-116, ip, 432 h, route intraperitoneal, read-out: TGI
Method in brief: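 HCT116 human colon carcinoma xenografts in nude mice, 12 per group. Dosed intraperitoneally once daily for 18 days and compared with vehicle-treated animals. Tumor growth followed over time and reported as mean ± SEM.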

[15] = molecular target: Histone deacetylase 3 (Homo sapiens, UniProt O15379); experiment: Inhibition of C-terminal FLAG tagged HDAC3
Sequence of Histone deacetylase 3 (O15379 whole entry): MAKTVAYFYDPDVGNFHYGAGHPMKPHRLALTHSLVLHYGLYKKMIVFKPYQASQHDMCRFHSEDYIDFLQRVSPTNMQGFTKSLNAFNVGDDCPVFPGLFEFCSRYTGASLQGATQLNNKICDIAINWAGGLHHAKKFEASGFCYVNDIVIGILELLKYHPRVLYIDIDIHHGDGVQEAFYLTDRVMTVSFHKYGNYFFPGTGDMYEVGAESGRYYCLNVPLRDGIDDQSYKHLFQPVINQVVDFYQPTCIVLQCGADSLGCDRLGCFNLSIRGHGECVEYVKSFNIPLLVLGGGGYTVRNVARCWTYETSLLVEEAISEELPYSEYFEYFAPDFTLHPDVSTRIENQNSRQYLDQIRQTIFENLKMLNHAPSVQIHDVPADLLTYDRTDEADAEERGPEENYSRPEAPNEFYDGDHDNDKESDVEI

[16] = test system: Mus musculus; experiment: Toxicity in mouse assessed as mortality at 100 mg/kg, ip administered daily for 2 weeks; type: organism-based; parameters: dose 100 mg/kg, route intraperitoneal; conditions: in vivo, 336 h; method in brief: as §1
[17] = Intrinsic clearance in human liver microsomes in presence of NADPH; type: ADME, Microsome
Method in brief: (§2)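 Metabolic stability measured in liver microsomes (rat, human, dog) in the presence of NADPH. Intrinsic clearance expressed as µL/min/mg protein.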

[18] = Intrinsic clearance in rat liver microsomes in presence of NADPH; type: ADME, Microsome; method in brief: as §2
[19] = Intrinsic clearance in human microsomes in presence of UDPGA; type: ADME, Microsome
Method in brief: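 Glucuronidation measured in human microsomes in the presence of UDPGA. Intrinsic clearance expressed as µL/min/mg protein.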

[20] = Intrinsic clearance in dog liver microsomes in presence of NADPH; type: ADME, Canis lupus familiaris, Microsome; method in brief: as §2

SMILES | IC50 [1] | IC50 [2] | also measured
CONC(=O)CCCCC[C@H](NC(=O)Cc1c(C)[nH]c2ccc(OC)cc12)c1ncc(-c2ccc3ccccc3c2)[nH]1 | 660 nM | 34 nM | 
O=C(CCCCCCC(=O)Nc1ccccc1)NO [VORINOSTAT] |  |  | Activity [3]: < 5%
CN1CC[C@@H](C(=O)N[C@@H](CCCCCC(=O)O)c2ncc(-c3ccc4ccccc4c3)[nH]2)C1 | > 25000 nM | 73 nM | 
CN(C)S(=O)(=O)N[C@@H](CCCCCC(=O)O)c1ncc(-c2ccc3ccccc3c2)[nH]1 | 26400 nM | 220 nM | 
COc1ccc2[nH]c(C)c(CC(=O)N[C@@H](CCCCCC(=O)Nc3ccccc3N)c3ncc(-c4ccc5ccccc5c4)[nH]3)c2c1 | 1340 nM | 110 nM | 
COc1ccc2[nH]c(C)c(CC(=O)N[C@@H](CCCCCC(=O)NS(=O)(=O)C(F)(F)F)c3ncc(-c4ccc5ccccc5c4)[nH]3)c2c1 | 33500 nM | 94 nM | 
CN1CCC(C(=O)N[C@@H](CCCCCC(=O)O)c2ncc(-c3ccc4ccccc4c3)[nH]2)CC1 | 35000 nM | 35 nM | 
CCC(=O)CCCCC[C@@H]1NC(=O)[C@H]2CCCCN2C(=O)[C@H]([C@@H](C)CC)NC(=O)[C@H](Cc2cn(OC)c3ccccc23)NC1=O [APICIDIN] | 290 nM |  | 
COc1ccc2[nH]c(C)c(CC(=O)N[C@@H](CCCCCC(=O)Nc3ccccc3)c3ncc(-c4ccc5ccccc5c4)[nH]3)c2c1 | 5900 nM | 200 nM | 
COc1ccc2[nH]c(C)c(CC(=O)N[C@@H](CCCCCC(=O)N(C)C)c3ncc(-c4ccc5ccccc5c4)[nH]3)c2c1 | 3800 nM | 170 nM | 
CCC(=O)CCCCC[C@H](NC(=O)Cc1c(C)[nH]c2ccc(OC)cc12)c1ncc(-c2ccc3ccccc3c2)[nH]1 | 200 nM | 27 nM | 
COc1ccc2[nH]c(C)c(CC(=O)N[C@@H](CCCCCC(C)=O)c3ncc(-c4ccccc4)[nH]3)c2c1 |  | 27 nM | 
COc1ccc2[nH]c(C)c(CC(=O)N[C@@H](CCCCCC(N)=O)c3ncc(-c4ccc5ccccc5c4)[nH]3)c2c1 | 440 nM |  | Activity [4]: Active; IC50 [5]: 160 nM; IC50 [6]: 120 nM; Activity [7]: < 5%; IC50 [8]: 860 nM; MTD at 336 h [9]: 100 mg/kg; IC50 [10]: 3560 nM; IC50 [11]: > 10000 nM; IC50 [12]: > 5000 nM; Activity [13]: < 5%; inhibition in vivo at 100 mg/kg [14]: 29%; IC50 [15]: 250 nM; Activity [16]: Non-toxic
COc1ccc2[nH]c(C)c(CC(=O)N[C@@H](CCCCCC(=O)NCc3ccccc3)c3ncc(-c4ccc5ccccc5c4)[nH]3)c2c1 | 6800 nM | 1000 nM | 
COc1ccc2[nH]c(C)c(CC(=O)N[C@@H](CCCCCC(=O)NC(C)C)c3ncc(-c4ccc5ccccc5c4)[nH]3)c2c1 | 12000 nM | 480 nM | 
COc1ccc2[nH]c(C)c(CC(=O)N[C@@H](CCCCCC(=O)Nc3nncs3)c3ncc(-c4ccc5ccccc5c4)[nH]3)c2c1 | 4700 nM | 350 nM | 
COc1ccc2[nH]c(C)c(CC(=O)N[C@@H](CCCCCC(=O)NS(C)(=O)=O)c3ncc(-c4ccc5ccccc5c4)[nH]3)c2c1 | 8000 nM | 47 nM | 
O=C(O)CCCCC[C@H](NS(=O)(=O)c1ccccc1[N+](=O)[O-])c1ncc(-c2ccc3ccccc3c2)[nH]1 | 6860 nM | 19 nM | 
CNC(=O)CCCCC[C@H](NC(=O)Cc1c(C)[nH]c2ccc(OC)cc12)c1ncc(-c2ccc3ccccc3c2)[nH]1 | 1700 nM | 120 nM | 
CN1CC[C@H](C(=O)N[C@@H](CCCCCC(=O)O)c2ncc(-c3ccc4ccccc4c3)[nH]2)C1 | > 25000 nM | 40 nM | 
O=C(O)CCCCC[C@H](NC(=O)c1cncs1)c1ncc(-c2ccc3ccccc3c2)[nH]1 | 5800 nM | 23 nM | 
COc1ccc2[nH]c(C)c(CC(=O)N[C@@H](CCCCCC(=O)O)c3ncc(-c4ccc5ccccc5c4)[nH]3)c2c1 | 390 nM | 28 nM | microsomal CLint [17]: 9 µL/min/mg; microsomal CLint [18]: 177 µL/min/mg; microsomal CLint [19]: 24 µL/min/mg; microsomal CLint [20]: 3 µL/min/mg
CCNC(=O)CCCCC[C@H](NC(=O)Cc1c(C)[nH]c2ccc(OC)cc12)c1ncc(-c2ccc3ccccc3c2)[nH]1 | 2700 nM | 66 nM | 
COc1ccc2[nH]c(C)c(CC(=O)N[C@@H](CCCCCC(=O)NO)c3ncc(-c4ccc5ccccc5c4)[nH]3)c2c1 | 180 nM | 3 nM | 
